Assays:
Type in all cases: functional, organism-based
Rattus norvegicus [1] = organism: Rattus norvegicus; assay: Effective concentration was measured for the release of accumulated [3H]dopamine from chopped striatum of rat
In short: (§1)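 Chopped rat cortex (NE) or corpus striatum (DA) from untreated rats loaded with 10^-6 M [3H]NE or [3H]dopamine, then washed. Exposed to drug (10^-7 to 10^-3 M) for 30 min, then centrifuged. Amines separated from deaminated metabolites on Dowex 50 Na+ and counted by scintillation with recovery correction. Release = % of total label found in medium. EC50 = half-maximal concentration; 3-4 experiments.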

Rattus norvegicus [2] = organism: Rattus norvegicus; assay: Effective concentration was measured for the release of accumulated [3H]NE from chopped cortex of rat; in short: as §1
Rattus norvegicus [3] = organism: Rattus norvegicus; assay: Inhibitory concentration against uptake of [3H]NE into chopped cerebral cortical tissue from rat brain
In short: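 Chopped rat cerebral cortex preincubated 10 min at 37 °C in physiological salt solution (95% O2-5% CO2) with drug at 10^-8 to 10^-3 M. [3H]NE then added to 10^-7 M final. Uptake stopped by centrifugation. Tissue ethanol extract and medium counted by scintillation. Inhibition taken as % of control; 3-4 experiments.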

Row | SMILES | EC50 (Rattus norvegicus [1]; Rattus norvegicus) [µM] | EC50 (Rattus norvegicus [2]; Rattus norvegicus) [µM] | IC50 (Rattus norvegicus [3]; Rattus norvegicus, Brain) [µM] | EC50 (Rattus norvegicus [1]) [µM] | EC50 (Rattus norvegicus [2]) [µM] | IC50 (Rattus norvegicus [3]) [µM]
1 | N[C@H]1CC2C[C@@H]1c1ccccc12 | 794 | 630 | 100 | – | – | –
2 | NC1CC2CCC1c1ccccc12 (stereo in doubt; 1a) | – | – | – | 192 | 147 | 0.8
3 | CNC1CC2CCC1c1ccccc12 (stereo in doubt; 2b) | – | – | – | > 1000 | > 1000 | 48
4 | CNC1CC2CC1c1ccccc12 (stereo in doubt; 4b) | – | – | – | > 1000 | > 1000 | 369
5 | N[C@@H]1CC2C[C@@H]1c1ccccc12 | 185 | 16 | 1.1 | – | – | –
6 | CNC1CC2CCC1c1ccccc12 (stereo in doubt; 1b) | – | – | – | 185 | 178 | 0.8
7 | NC1CC2CCC1c1ccccc12 (stereo in doubt; 2a) | – | – | – | 681 | 1000 | 39
8 | CNC1CC2CC1c1ccccc12 (stereo in doubt; 3b) | – | – | – | 271 | 450 | 1.8
9 | C[C@@H](N)Cc1ccccc1 [LEVAMFETAMINE] | 61 | 1.7 | 0.5 | – | – | –
10 | C[C@H](N)Cc1ccccc1 [DEXTROAMPHETAMINE] | 11 | 0.8 | 0.2 | – | – | –

Reference: ChEMBL document CHEMBL1121447, “Pronounced pharmacological differences arising from minor structural changes in conformationally defined amphetamine analogues. Comparative evaluation of endo- and exo-2-amino- and endo- and exo-2-(methylamino)benzobicyclo[2.2.1]heptene and -benzobicylco[2.2.2]octene analogues. Conformationally …” (J Med Chem, 1980)
